# TAAR1 agonist: human TAAR1 agonism | Q96RJ0 | CHO RD-HGA16 TAAR1, Fluo-8 calcium fluorescence; vehicle wells 0%, saturating PEA agonist 100% | activation, % at 3 µM | actives 0.99% (n = 360,000);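 active = activation above the mean activation of all test compounds in the run plus 3 SD, cut at about 38% in these data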
# Target sequence (Q96RJ0 whole entry, looked up): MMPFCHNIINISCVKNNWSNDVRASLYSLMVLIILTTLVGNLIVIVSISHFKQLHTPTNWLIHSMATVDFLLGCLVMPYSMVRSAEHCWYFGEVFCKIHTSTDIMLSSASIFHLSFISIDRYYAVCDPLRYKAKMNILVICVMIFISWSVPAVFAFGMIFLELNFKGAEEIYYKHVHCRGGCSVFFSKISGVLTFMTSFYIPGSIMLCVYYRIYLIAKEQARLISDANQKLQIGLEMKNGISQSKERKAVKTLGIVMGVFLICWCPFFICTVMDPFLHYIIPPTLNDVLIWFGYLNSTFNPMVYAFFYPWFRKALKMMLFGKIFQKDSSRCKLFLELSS
#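 Test system: RD-HGA16 (CHO) cells co-expressing Gα16 and hTAAR1 / Benchmarks: DMSO vehicle as 0%, PEA at EC100 as 100% / Repeats: no replicates (n 1) / Measure: % activation from peak over basal fluorescence ratio, DMSO-to-PEA scaled / Timing: 17-24 h plating, Fluo-8 75 min 37 °C, 30 min RT / Technique: kinetic Fluo-8 calcium fluorescence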
# OXTR potentiate: potentiates the human oxytocin receptor response; CHO-OTR cells, Fluo-8 calcium fluorescence, potentiator mode; 0% = oxytocin EC15, 100% = EC100; activation, % at 3 µM; actives 0.061% (n = 320,000); AID 2445;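 active = activation above that plate's cutoff, the mean activation of tested compounds plus 3 SD, cut at about 6.6% in these data, passing the limit was not always enough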;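 note: 100% uses oxytocin at 75 nM as the full agonist control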
#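 Material: human OTR in CHO cells. Compound: 3.0 µM, one dose. Timing: compound 6 min at room temperature before oxytocin, 100 s read. Evaluation: % activation of max/min ratio relative to oxytocin controls. Replication: single well per compound, singlicate. Signal: Fluo-8 calcium dye fluorescence.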
# OXTR agonist: human OXTR agonism; P30559; CHO-OTR cells, Fluo-8 calcium fluorescence; normalized: DMSO 0%, oxytocin 100%; activation, % at 3 µM; actives 0.32% (n = 320,000);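 active = activation above the mean of all tested compounds plus 3 SD, cutoff set per screening run, cut at about 20% in these data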;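 note: peak over basal fluorescence ratio from a 100 s FLIPR kinetic read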
# TAAR1 antag: human TAAR1 antagonism. Q96RJ0. CHO RD-HGA16 TAAR1, Fluo-8 calcium fluorescence, antagonist. inhibition, % at 3 µM. actives 1.5% (n = 360,000);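 active = inhibition above a per-plate cutoff, the mean inhibition of test compounds on that plate plus 3 SD, cut at about 49% in these data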;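 note: 0% = DMSO plus EC80 beta-PEA response and 100% = DMSO alone without agonist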
#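 Test system: CHO RD-HGA16 cells bearing hTAAR1 | Reagent: β-PEA, EC80 | Compound dosing: 3 µM, single point | Schedule: Dye loading 75 min at 37 °C, then 30 min room temperature | Signal: Calcium fluorescence with Fluo-8 | Evaluation: Percent inhibition of PEA-evoked calcium signal, max/basal emission ratio | Control set: DMSO-only wells and EC80 β-PEA-stimulated wells | Repeats: Singlicate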
# V1R ag counter: V1a receptor agonism, counter-screen for OXTR agonists; P37288; CHO-V1R cells, Fluo-8 calcium fluorescence, agonist mode; 0% DMSO, 100% 3 nM vasopressin; activation, % at 3 µM; actives 0.25% (n = 320,000);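 active = activation above the mean activation of all tested compounds plus 3 SD, per screening run, cut at about 20% in these data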;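 note: signal is peak over basal fluorescence ratio across a 100 second FLIPR read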
# TAAR1 nonsel count: counter-screen for TAAR1 antagonists: nonselective antagonists; shares compounds with TAAR1 antag; counterscreen cell line, calcium fluorescence, antagonist mode; inhibition, % at 3 µM; actives 77% (n = 2,400); AID 651780; in the data active = inhibition above about 22%;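 note: CHO-Ga16 host cells stimulated with ATP at an EC80 level; 0% = agonist EC80 plus vehicle and 100% = vehicle without agonist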
# TAAR1 ant conf: confirmation of human TAAR1 antagonists | shares compounds with TAAR1 antag | TAAR1-expressing cells, fluorescence antagonist read-out | inhibition, % at 3 µM | actives 40% (n = 2,400) | AID 651785; in the data active = inhibition above about 49%;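 note: CHO-Ga16 host cells challenged with agonist PEA near its EC80; 0% = agonist at EC80 plus vehicle and 100% = vehicle with no agonist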
# Ga16 nonsel ag: nonselective Ga16 agonism, counter-screen; shares compounds with TAAR1 antag; Ga16-expressing cells, calcium fluorescence, agonist counterscreen; activation, % at 3 µM; actives 18% (n = 2,400); in the data active = activation above about 12%;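 note: 0% = vehicle wells and 100% = saturating stimulus response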
# TAAR1 ag counter: activates human TAAR1 in antagonist counter-screen. shares compounds with TAAR1 antag. activation, % at 3 µM. AID 651955. hTAAR1 cell line, fluorescence activation, agonist mode. actives 2% (n = 2,400); in the data active = activation above about 37%;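 note: CHO cells stably expressing TAAR1 with calcium dye readout; 0% = DMSO vehicle and 100% = full agonist response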
# * marks the source's active call; other numbers are inactive results; . = no result shown. Only some compounds are listed: those with a hit (about 2.3% of all), similar ones and a draw of the others.
SMILES,TAAR1 agonist,OXTR potentiate,OXTR agonist,TAAR1 antag,V1R ag counter,TAAR1 nonsel count,TAAR1 ant conf,Ga16 nonsel ag,TAAR1 ag counter
COc1cc2nc(CN(C)Cc3nc4ccccc4c(=O)[nH]3)[nH]c(=O)c2cc1OC,7,3,1,-17,0,.,.,.,.
COc1ccc(/C=C2\SC(=S)N(NS(=O)(=O)c3ccc(C)cc3)C2=O)c(OC)c1,16,-2,0,68*,3,16,33,8,5
COc1ccc2sc(-c3ccc(S(C)(=O)=O)cc3)c(C(=O)NCCCN3CCCC3=O)c2c1,15,9,0,49*,0,31*,43,7,6
COc1cccc(CN2CCN(C(=O)c3cc(-c4cccnc4)nc4ccc(C)cc34)CC2)c1,14,-17,1,66*,0,27*,48,9,8
O=C(CN1CCC(C(=O)O)CC1)Nc1ccccc1Oc1ccccc1,12,-1,0,-13,1,.,.,.,.
COc1ccc(NC(=O)c2ccc(C#N)cc2)cc1NS(=O)(=O)c1ccc(F)cc1,0,-6,1,70*,2,5,8,5,5
Cc1sc2ncnc(N3CCC(C(=O)N(C)CC(=O)Nc4cccc(F)c4)CC3)c2c1C,18,.,.,68*,.,32*,55*,13*,12
Cc1cccc2cc(C3CC(c4cccs4)=NN3S(C)(=O)=O)c(Cl)nc12 (stereo not drawn),3,-3,0,83*,0,5,35,1,10
CCOC(=O)c1cccc(NC(=O)c2ccc3c(c2)C(=O)N(CC2CCCO2)C3=O)c1 (stereo not drawn),9,-6,0,68*,1,24*,41,9,7
Cc1cccc(-n2cc(-c3ccccc3)c3c(N4CCOCC4)ncnc32)c1,4,-28,-2,60*,-1,27*,45,5,6
COc1ccc(C(=O)Cn2nnc(-c3ccccc3NC(=O)c3ccco3)n2)cc1,16,-6,0,55*,1,20,48,9,11
O=C(Cc1ccccc1F)Nc1nc(-c2ccc(F)cc2)cs1,5,-9,-2,74*,4,30*,59*,9,14
Cc1ccc(C)c(N2CCN(C(=O)CCCOc3cc(=O)n(C)c4ccccc34)CC2)c1,25,-4,-1,54*,1,39*,56*,13*,16
CCC(=O)Nc1cc2c3c(c1)CCN3C(=O)CC2,12,-3,0,-13,-1,.,.,.,.
CC(C)(C)NC(=O)CN(C(=O)C(=O)Nc1ccc2c(c1)OCCO2)N1CCOCC1,1,-4,1,-8,4,.,.,.,.
Cc1cc(C(=O)COC(=O)Cn2c(C(F)(F)F)nc3ccccc32)c(C)n1Cc1ccco1,10,-10,3,51*,4,17,26,10,13
COc1ccc(OC)c(CCNC(=O)C(C)n2nc(C)c3c(C)n(-c4ccc(C)cc4)nc3c2=O)c1 (stereo not drawn),2,-1,-2,-5,5,.,.,.,.
N#CCCN(C(=O)COC(=O)c1ccc2ccccc2n1)c1ccccc1,13,-2,1,2,1,.,.,.,.
CCOC(=O)c1c(C)[nH]c(C(=O)COC(=O)C2CC(=O)N(Cc3ccccc3)C2)c1C (stereo not drawn),9,-16,1,8,0,.,.,.,.
CCCC(C(=O)NC1CCCC1)N(Cc1ccc(F)cc1)C(=O)c1snc(C(N)=O)c1N (stereo not drawn),4,0,-1,4,3,.,.,.,.
Cc1cccc(NC(=S)NCc2ccccc2)c1C,-2,-10,-1,-8,0,.,.,.,.
